Data on 7 molecules can be found in ChEMBL document CHEMBL3244386, “Synthesis of fused [1,2,6]thiadiazine 1,1-dioxides as potential transition-state analogue inhibitors of xanthine oxidase and guanase” (J Med Chem, 1979).

The structures appear in SMILES notation. Active and inactive are the calls of the source. The calls are words filed in the database; no cut-off is given here.

The pKa is the negative logarithm of the acid dissociation constant. As a reminder, the Ki is a measure of affinity in units of concentration, obtained from inhibition or displacement. Low readings indicate tighter binding, high ones weaker binding.

The target in series [1] is T1, Xanthine dehydrogenase/oxidase (Homo sapiens, UniProt P47989). The series can be described thus: Inhibition of xanthine oxidase (unknown origin) assessed as conversion of xanthine to uric acid under anaerobic condition at 5 X 10^-4 M after 1 hr. The settings on record: 500 µM. The essentials:
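Reduced-form incubation: xanthine oxidase (50 µL of 1.2 µM), 1.0 mL of a 5 × 10⁻⁴ M compound solution and EDTA in pH 7.4 Tris were purged with N₂. Xanthine was added to reduce the enzyme, and the sealed tube was held 1 h at 25 °C (compound:enzyme 8.3 × 10³). The tube was then opened to air, xanthine added, and the 295 nm initial rate compared with controls.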

The nature of series [2]: Dissociation constant, pKa of the compound by titrimetric analysis. In kind it is physicochemical.
In series [3] the target is T1, Xanthine dehydrogenase/oxidase. Briefly: Inhibition of xanthine oxidase (unknown origin) assessed as conversion of xanthine to uric acid under aerobic condition at 0.5 mM after 1 hr. The settings on record: 500 µM. The essentials:
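Oxidized-form incubation: xanthine oxidase (50 µL of 1.2 µM) was incubated aerobically for 1.0 h with 1.0 mL of a 5 × 10⁻⁴ M compound solution and EDTA in Tris-HCl buffer, total 2.75 mL. Xanthine was then added, and the initial rate of uric acid formation was read at 295 nm against controls without compound.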

Series [4] is filed under the species Oryctolagus cuniculus. Briefly: Inhibition of rabbit liver guanase using guanine as substrate compound treated at 32 times substrate concentration. An outline of the steps: (§1)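 Rabbit liver guanase assay in 1.0 mL pH 7.4 0.05 M Tris-HCl with 13.3 µM guanine, started by adding enzyme. Guanine disappearance was followed at 248 nm and compared with a reaction run without inhibitor.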

The species named for series [5] is Oryctolagus cuniculus. The series can be described thus: Inhibition of rabbit liver guanase using 13.3 uM guanine as substrate assessed as ([I]/[S])50. The essentials: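 Rabbit liver guanase in 1.0 mL pH 7.4 0.05 M Tris-HCl with 13.3 µM guanine and varying inhibitor, started by adding enzyme. Guanine loss read at 248 nm. V0/Vi was plotted against [I], and I50 was taken where V0/Vi = 2, then expressed relative to the substrate level. Values were reproducible within ±20%.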

The species entered for series [6] is Oryctolagus cuniculus. The series can be described thus: Noncompetitive inhibition of rabbit liver guanase using guanine as substrate by Lineweaver-Burk plot analysis. An outline of the steps: (§2)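 Kinetics used rabbit liver guanase in pH 7.4 0.05 M Tris-HCl, with guanine at 20, 10, 6.4 and 4.8 µM and four inhibitor concentrations, read at 248 nm. Lineweaver–Burk (1/V vs 1/[S]) and Dixon (1/V vs [I]) plots were drawn. Ki was taken from the Dixon x-intercept ([…]).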

Series [7] in a line: Noncompetitive inhibition of rabbit liver guanase using guanine as substrate by Dixon plot analysis. On the set-up: species or system Oryctolagus cuniculus. An outline of the steps: as §2
The species named for series [8] is Oryctolagus cuniculus. The series can be described thus: Inhibition of rabbit liver guanase using guanine as substrate compound treated at 28 times substrate concentration. An outline of the steps:
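Rabbit liver guanase, diluted from a 10 mg protein/mL stock, run at pH 7.4 in 0.05 M Tris-HCl with 13.3 µM guanine as substrate. Inhibitor was added at varying amounts, at least 28 times the substrate concentration. The enzyme was added last to start the reaction. Guanine loss was followed at 248 nm, and velocities were compared with the uninhibited control.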

Series [9] is filed under the species Oryctolagus cuniculus. The series can be described thus: Inhibition of rabbit liver guanase using guanine as substrate compound treated at 46 times substrate concentration. The essentials: as §1
The species entered for series [10] is Oryctolagus cuniculus. Briefly: Inhibition of rabbit liver guanase using guanine as substrate at 0.4 mM. An outline of the steps:
as §1

T1 sequence (P47989 whole entry): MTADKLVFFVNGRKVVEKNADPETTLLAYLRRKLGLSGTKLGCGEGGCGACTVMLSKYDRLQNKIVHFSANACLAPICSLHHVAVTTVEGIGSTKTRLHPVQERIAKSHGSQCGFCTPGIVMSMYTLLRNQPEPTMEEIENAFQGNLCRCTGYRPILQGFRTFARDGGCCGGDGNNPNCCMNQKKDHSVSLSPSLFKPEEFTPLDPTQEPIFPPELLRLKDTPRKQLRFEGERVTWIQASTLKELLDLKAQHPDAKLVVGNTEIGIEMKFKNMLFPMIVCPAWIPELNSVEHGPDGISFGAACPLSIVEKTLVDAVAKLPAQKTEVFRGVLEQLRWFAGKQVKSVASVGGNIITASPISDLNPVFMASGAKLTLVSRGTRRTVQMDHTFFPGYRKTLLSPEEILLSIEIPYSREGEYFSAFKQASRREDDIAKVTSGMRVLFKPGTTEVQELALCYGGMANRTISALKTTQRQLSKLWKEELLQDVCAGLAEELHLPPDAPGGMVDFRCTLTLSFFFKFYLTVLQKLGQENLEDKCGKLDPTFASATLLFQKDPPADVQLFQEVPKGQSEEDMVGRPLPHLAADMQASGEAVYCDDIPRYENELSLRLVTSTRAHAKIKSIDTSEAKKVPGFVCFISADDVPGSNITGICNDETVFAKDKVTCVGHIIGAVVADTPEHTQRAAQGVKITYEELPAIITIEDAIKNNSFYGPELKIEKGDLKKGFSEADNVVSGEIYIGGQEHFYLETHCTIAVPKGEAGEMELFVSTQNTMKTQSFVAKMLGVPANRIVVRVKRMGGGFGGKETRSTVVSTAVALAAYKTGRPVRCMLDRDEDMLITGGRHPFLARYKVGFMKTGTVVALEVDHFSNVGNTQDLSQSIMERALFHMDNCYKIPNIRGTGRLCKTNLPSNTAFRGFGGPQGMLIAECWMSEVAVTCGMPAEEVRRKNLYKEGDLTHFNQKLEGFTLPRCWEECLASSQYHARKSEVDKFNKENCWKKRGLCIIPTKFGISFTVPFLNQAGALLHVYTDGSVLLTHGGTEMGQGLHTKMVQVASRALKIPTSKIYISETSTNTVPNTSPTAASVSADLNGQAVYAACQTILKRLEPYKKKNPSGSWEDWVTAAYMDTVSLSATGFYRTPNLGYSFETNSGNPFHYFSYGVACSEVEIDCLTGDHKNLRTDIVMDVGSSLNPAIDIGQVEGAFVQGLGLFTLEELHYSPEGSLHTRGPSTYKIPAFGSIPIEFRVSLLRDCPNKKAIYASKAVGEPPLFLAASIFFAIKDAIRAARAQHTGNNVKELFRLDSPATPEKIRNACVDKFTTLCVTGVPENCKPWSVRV

As to `NC1=NS(=O)(=O)Nc2[nH]ncc21`, the “inhibition (INH)” value in series [1] and in [3] was “Not Active” each time. The pKa in series [2] was 4.1. In addition, the inhibition result in the series filed under Oryctolagus cuniculus [4] was “inactive”.

In the case of `O=C1NS(=O)(=O)Nc2[nH]ncc21`, the “inhibition (INH)” value in series [1] and in series [3] was “Not Active” throughout. The pKa in series [2] was 6.5. Besides, the Ratio in the series listed under Oryctolagus cuniculus [5] is 15. For the same molecule, in the series listed under Oryctolagus cuniculus [6], the inhibition entry was “Active”. The Ki in [7] came to 250 µM.

For `O=C1NS(=O)(=O)Nc2nc[nH]c21`, the “inhibition (INH)” value in series [1] and in [3] was “Not Active” in each case. Also, in the series listed under Oryctolagus cuniculus [8], the inhibition entry was “inactive”.

For `NC1=NS(=O)(=O)Nc2[nH]cnc21`, in the series listed under Oryctolagus cuniculus [9], the inhibition result is “inactive”.

For `NC1=NS(=O)(=O)Nc2nsnc21`, the “inhibition (INH)” value in [1] and in series [3] was “Not Active” throughout. The molecule further yielded a pKa in series [2] of 3.2. Also, the Ratio in the series filed under Oryctolagus cuniculus [5] came to 11. Moreover, in the series listed under Oryctolagus cuniculus [6], the inhibition result was “Active”. The Ki in series [7] was 190 µM.

As for `O=c1[nH]cnc2nsnc12`, the inhibition result in the series listed under Oryctolagus cuniculus [10] is “inactive”.

In the case of `NC1=NS(=O)(=O)Nc2nc[nH]c21`, the “inhibition (INH)” value in [1] and in series [3] was “Not Active” each time.
